Experimental data of several laboratories.
Lines come from different studies, so protocols differ.
CDK5: Cyclin-dependent kinase 5 (CDK5, Homo sapiens, UniProt Q00535)
CDK5 with p35: Cyclin-dependent kinase 5, with p35 (CDK5, Homo sapiens, UniProt Q00535)
CDK5 with p25: Cyclin-dependent kinase 5, with p25 (CDK5, Homo sapiens, UniProt Q00535)

SMILES | target | assay | conditions | endpoint | result
N[C@H]1CCN(c2nccc(-c3cnn4ncccc34)n2)C1 | CDK5 | binding | 1 µM | remaining binding | 100%
O=C1NC(=O)c2cc(Nc3ccc(F)cc3)c(Nc3ccc(F)cc3)cc21 | CDK5 with p35 | cell-free assay | 0.5 µM | remaining signal | 98.5%
COc1ccc2c(c1)O[C@@H](c1ccc(OC)c(OC)c1)C[C@H]2NC(=O)C1(c2ccc3c(c2)OC(F)(F)O3)CC1 | CDK5 | cell-free assay, competition with immobilised ligand | 1 µM | remaining binding | 100%
Cc1cc(NC(=O)c2cccc3cc(-c4cccc5[nH]nc(N)c45)ccc23)ccc1F | CDK5 with p35 | enzyme activity, inhibitor | 0.1 µM | activity vs control | 103%
N#Cc1ccc(Nc2ccc3[nH]c(=O)[nH]c3c2)c(Cl)c1 | CDK5 | cell-free assay, competition with immobilised ligand | 1 µM | remaining binding | 100%
CC[C@H](C)[C@H](NC(=O)[C@H](CCC(N)=O)NC(=O)[C@H](CC(C)C)NC(=O)[C@H](CCSC)NC(=O)[C@H](CCCCN)NC(=O)[C@H](CO)NC(=O)[C@H](CO)NC(=O)[C@H](CCSC)NC(=O)[C@H](CC(C)C)NC(=O)[C@H](CC(N)=O)NC(=O)[C@@H](NC(=O)[C@@H](NC(=O)[C@H](CO)NC(=O)[C@H](CC(C)C)NC(=O)[C@H](CS)NC(=O)[C@H](CCCNC(=N)N)NC(=O)[C@H](CC(=O)O)NC(=O)[C@H](Cc1c[nH]c2ccccc12)NC(=O)[C@H](Cc1ccccc1)NC(=O)[C@H](C)NC(=O)[C@H](CCC(=O)O)NC(=O)[C@@H](N)CCCCN)C(C)C)[C@@H](C)CC)C(=O)N[C@@H](CC(N)=O)C(=O)N[C@@H](C)C(=O)O | CDK5 with p25 | enzyme activity, inhibitor, radiometric | 10 µM, 20 min | remaining activity | 87%
CC(C)c1ccc(NC(=O)c2cccs2)c(-c2nc3ccccc3[nH]c2=O)c1 | CDK5 with p25 | enzyme activity, inhibitor | 1 µM | activity vs control | 95%
Nc1ncnc2occ(-c3ccc(NC(=O)Nc4cc(C(F)(F)F)ccc4F)cc3)c12 | CDK5 | cell-free assay, inhibitor | 20 µM | remaining signal | 0.55%
C[C@H](c1ccnc(Nc2nc3ccc(-c4cc(N(C)C)ncn4)cc3[nH]2)c1)N1CCN(C(=O)CC(F)(F)F)CC1 | CDK5 | cell-free assay, competition with immobilised ligand | 0.1 µM | remaining binding | 86%
Cc1ccc(C(=O)NCc2ccsc2)cc1C#Cc1cn(C(C)C)c2ncnc(N)c12 | CDK5 with p35 | enzyme activity, inhibitor | 1 µM | activity vs control | 96%
CS(=O)(=O)N1CCCC(NC(=O)[C@H](CCC2CCCCC2)NC(=O)c2ccc(CNc3ncnc4c3nnn4-c3ccccc3)cc2)C1 (some centres unmarked) | CDK5 | cell-free assay, competition with immobilised ligand | 0.1 µM | remaining binding | 94%
N#CCCc1ccc2c(c1)-c1[nH]c3ccc([N+](=O)[O-])cc3c1CC(=O)N2 | CDK5 with p35 | cell-free assay | 0.5 µM | remaining signal | 2.6%
CO[C@@H](C)c1c(Nc2ccc([C@@H](N(C)C(=O)C3CCS(=O)(=O)CC3)C(F)(F)F)cc2)cnc2cc(Cl)nn12 | CDK5 | cell-free assay, competition with immobilised ligand | 1 µM | remaining binding | 99%
Cc1ccc(NC(=O)c2ccc(C)c(C(F)(F)F)c2)cc1C#Cc1nn(C2CCC(O)CC2)c2ncnc(N)c12 (centres unmarked) | CDK5 with p35 | cell-free assay | 10 µM | remaining signal | 127%
Oc1ccc(-c2nc(-c3ccncc3)c(-c3ccc(F)cc3)[nH]2)cc1 | CDK5 with p35 | cell-free assay | 0.5 µM | remaining signal | 97.3%
CCCOc1ccc(OC)c(F)c1C(=O)c1ccc(C(=O)N[C@@H]2CNC[C@H]2NC(=O)c2ccc3[nH]ncc3c2)cc1 | CDK5 with p25 | enzyme activity, inhibitor | 0.75 µM | remaining activity | 85%
O=C1Nc2ccc(Cl)cc2C1=Cc1cc(Cl)c(O)c(Cl)c1 | CDK5 with p35 | cell-free assay | 0.5 µM | remaining signal | 94.5%
CN(C)C1CCN(CC#Cc2nn(C3CCCC3)c3nc(NCc4ccccc4)ncc23)C1 (centres unmarked) | CDK5 with p25 | enzyme activity, inhibitor, FRET | 1 µM | inhibition | 3%
Nc1nc(Nc2ccc(S(N)(=O)=O)cc2)nn1C(=O)c1c(F)cccc1F | CDK5 with p35 | cell-free assay | 0.5 µM | remaining signal | 0.212%
CNC(=O)c1ccc(Nc2ncc(C(F)(F)F)c(NCc3nccnc3N(C)S(C)(=O)=O)n2)cc1 | CDK5 | cell-free assay, competition with immobilised ligand | 0.1 µM | remaining binding | 81%
